Data reported in ChEMBL document CHEMBL1131497, “Discovery of 1-(4-fluorophenyl)-(3R)-[3-(4-fluorophenyl)-(3S)-hydroxypropyl]-(4S)-(4 -hydroxyphenyl)-2-azetidinone (SCH 58235): a designed, potent, orally active inhibitor of cholesterol absorption” (J Med Chem, 1998).
Each block holds one compound with its values, some of them ahead of it. Activity calls are given as the source filed them. No cut-off for these calls is given here.

Columns and labels:
Cricetinae gen. sp. [1] = experiment: Evaluated for its ability to reduce liver cholesterol esters(LCE) in cholesterol-fed hamsters.; type: functional, Cricetulus griseus
Procedure, shortened: (§1)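 Hamsters were fed a 0.5% cholesterol diet for 7 days with once-daily oral gavage dosing in 0.2 mL corn oil. Controls got the same diet and vehicle without drug. Livers were collected on day 7 and neutral lipids extracted. Cholesteryl ester content was measured by HPLC. Results are given as percent change in hepatic cholesteryl ester versus cholesterol-fed controls, or as ED50 in mg/kg/day.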

[2] = Percent negation of rise in total serum cholesterol relative to control-fed 0.5% cholesterol for 7 days, At a dose of 0.3 mg/kg/day; percent reduction was not statistically significant; type: ADME, organism-based; conditions: in vivo, 168 h
Procedure, shortened: (§2)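 Serum total cholesterol was measured in hamsters given 0.5% dietary cholesterol for 7 days with daily oral gavage dosing (0.2 mL corn oil vehicle). Controls were cholesterol-fed animals receiving vehicle without drug. Results are expressed as percent negation of the diet-induced rise in serum total cholesterol relative to these controls.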

[3] = Percent negation of rise in total serum cholesterol relative to control-fed 0.5% cholesterol for 7 days, At a dose of 1 mg/kg/day; percent reduction was not statistically significant; type: ADME, organism-based; conditions: in vivo, 168 h; procedure, shortened: as §2
[4] = The pharmacokinetics property percent negation of rise in liver cholesterol esters relative to control-fed 0.5% cholesterol for 7 days, At a dose of 0.3 mg/kg/day; percent reduction was not statistically significant; type: ADME, organism-based; conditions: in vivo, 168 h; procedure, shortened: as §1
[5] = The pharmacokinetics property percent negation of rise in liver cholesterol esters relative to control-fed 0.5% cholesterol for 7 days, At a dose of 3 mg/kg/day; type: ADME, organism-based; conditions: in vivo, 168 h; procedure, shortened: as §1
[6] = Percent negation of rise in total serum cholesterol relative to control-fed 0.5% cholesterol for 7 days, At a dose of 3 mg/kg/day; type: ADME, organism-based; conditions: in vivo, 168 h; procedure, shortened: as §2
[7] = Percent negation of rise in total serum cholesterol relative to control-fed 0.5% cholesterol for 7 days, At a dose of 0.1 mg/kg/day; type: ADME, organism-based; conditions: in vivo, 168 h; procedure, shortened: as §2
[8] = Percent negation of rise in total serum cholesterol relative to control-fed 0.5% cholesterol for 7 days, At a dose of 0.3 mg/kg/day; type: ADME, organism-based; conditions: in vivo, 168 h; procedure, shortened: as §2
[9] = Percent negation of rise in total serum cholesterol relative to control-fed 0.5% cholesterol for 7 days, At a dose of 1 mg/kg/day; type: ADME, organism-based; conditions: in vivo, 168 h; procedure, shortened: as §2
[10] = Percent negation of rise in total serum cholesterol relative to control-fed 0.5% cholesterol for 7 days, at a dose of 0.03 mg/kg/day; type: ADME, organism-based; conditions: in vivo, 168 h; procedure, shortened: as §2
[11] = The pharmacokinetics property percent negation of rise in liver cholesterol esters relative to control-fed 0.5% cholesterol for 7 days, At a dose of 0.03 mg/kg/day; type: ADME, organism-based; conditions: in vivo, 168 h; procedure, shortened: as §1
[12] = The pharmacokinetics property percent negation of rise in liver cholesterol esters relative to control-fed 0.5% cholesterol for 7 days, At a dose of 0.1 mg/kg/day; type: ADME, organism-based; conditions: in vivo, 168 h; procedure, shortened: as §1
[13] = The pharmacokinetics property percent negation of rise in liver cholesterol esters relative to control-fed 0.5% cholesterol for 7 days, At a dose of 0.3 mg/kg/day; type: ADME, organism-based; conditions: in vivo, 168 h; procedure, shortened: as §1
[14] = The pharmacokinetics property percent negation of rise in liver cholesterol esters relative to control-fed 0.5% cholesterol for 7 days, At a dose of 1 mg/kg/day; type: ADME, organism-based; conditions: in vivo, 168 h; procedure, shortened: as §1
Cricetinae gen. sp. [15] = experiment: The compound was evaluated for percent reduction of liver cholesterol esters(LCE) in cholesterol-fed hamsters at 10 mg/Kg/day; type: functional, Cricetulus griseus; procedure, shortened: as §1
Cricetinae gen. sp. [16] = experiment: The compound was evaluated for percent reduction of liver cholesterol esters(LCE) in cholesterol-fed hamsters at 3 mg/kg/day; type: functional, Cricetulus griseus; procedure, shortened: as §1
Cricetinae gen. sp. [17] = experiment: The compound was evaluated for percent reduction of liver cholesterol esters(LCE) in cholesterol-fed hamsters at 2.5 mg/Kg/day; type: functional, Cricetulus griseus; procedure, shortened: as §1
Cricetinae gen. sp. [18] = conditions: Cricetulus griseus; Liver; 10 mg/kg
Cricetinae gen. sp. [19] = experiment: The compound was evaluated for its ability to reduce liver cholesterol esters(LCE) in cholesterol-fed hamsters; NE=no effect at 100 mg/kg; type: functional, organism-based; set-up: dose 100 mg/kg; conditions: Cricetulus griseus; procedure, shortened: as §1

Compound: O=C1[C@H](CC[C@@H](O)c2ccc(F)cc2)[C@@H](c2ccc(O)cc2)N1c1ccc(F)cc1
ED50 (Cricetinae gen. sp. [1]): 0.8 mg/kg/day

Compound: COc1ccc(N2C(=O)[C@H](CC[C@@H](O)c3ccccc3)[C@H]2c2ccc(O)cc2)cc1
ED50 (Cricetinae gen. sp. [1]): 3 mg/kg/day

Compound: CC1CC[C@@]2(OC1)O[C@H]1C[C@H]3[C@@H]4CC[C@H]5C[C@@H](O[C@@H]6O[C@@H](CO)[C@@H](O[C@@H]7O[C@@H](COC(=O)Nc8ccccc8F)[C@@H](OC(=O)Nc8ccccc8F)[C@H](O)[C@@H]7O)[C@H](O)[C@@H]6O)CC[C@]5(C)[C@H]4CC(=O)[C@]3(C)[C@H]1[C@@H]2C (some centres not stated)
ED50 (Cricetinae gen. sp. [1]): 0.07 mg/kg/day

Compound: COc1ccc(N2C(=O)[C@H](CCC(=O)c3ccccc3)[C@H]2c2ccc(O)cc2)cc1
ED50 (Cricetinae gen. sp. [1]): 3 mg/kg/day

Compound: COc1ccc([C@@H]2[C@@H](CC[C@H](O)c3ccccc3)C(=O)N2c2ccc(OC)cc2)cc1
ED50 (Cricetinae gen. sp. [1]): 0.9 mg/kg/day

Compound: O=C1[C@H](CCCc2ccc(F)cc2)[C@@H](c2ccc(O)cc2)N1c1ccc(F)cc1
ED50 (Cricetinae gen. sp. [1]): 2 mg/kg/day

Negation [2]: Not Active
Negation [3]: Not Active
Negation [4]: Not Active
Negation [5]: -68%
Negation [6]: -76%
Compound: COc1ccc([C@@H]2[C@@H](CCCc3ccccc3)C(=O)N2c2ccc(OC)cc2)cc1 [SCH-48461]
ED50 (Cricetinae gen. sp. [1]): 2.2 mg/kg/day

Negation [7]: -37%
Negation [8]: -72%
Negation [9]: -100%
Negation [10]: -23%
Negation [11]: -39%
Negation [12]: -87%
Negation [13]: -96%
Negation [14]: -100%
Negation [5]: -100%
Negation [6]: -100%
Compound: O=C1[C@H](CC[C@H](O)c2ccc(F)cc2)[C@@H](c2ccc(O)cc2)N1c1ccc(F)cc1 [EZETIMIBE]
ED50 (Cricetinae gen. sp. [1]): 0.04 mg/kg/day

Compound: COc1ccc(N2C(=O)[C@H](CCCc3ccc(O)cc3)[C@H]2c2ccc(O)cc2)cc1
Reduction (Cricetinae gen. sp. [15]): -64%

Compound: O=C1[C@H](CCCc2ccccc2)[C@@H](c2ccc(O)cc2)N1c1ccc(O)cc1
Reduction (Cricetinae gen. sp. [15]): -68%

Compound: COc1ccc([C@@H]2[C@@H](CC[C@@H](O)c3ccccc3)C(=O)N2c2ccc(OC)cc2)cc1
ED50 (Cricetinae gen. sp. [1]): 5 mg/kg/day

Compound: CC(=O)Oc1ccc([C@@H]2[C@@H](CC[C@H](OC(C)=O)c3ccc(F)cc3)C(=O)N2c2ccc(F)cc2)cc1
ED50 (Cricetinae gen. sp. [1]): 0.06 mg/kg/day

Compound: O=C(CC[C@H]1C(=O)N(c2ccc(F)cc2)[C@@H]1c1ccc(OCc2ccccc2)cc1)c1ccc(F)cc1
Reduction (Cricetinae gen. sp. [16]): -96%

Compound: COc1ccc(N2C(=O)[C@H](CC[C@H](O)c3ccccc3)[C@H]2c2ccc(O)cc2)cc1
ED50 (Cricetinae gen. sp. [1]): 0.3 mg/kg/day

Compound: CCC(CC(CC)c1ccc(C[N+](C)(C)C)cc1)c1ccccc1.[Cl-] (configuration not stated)
% reduction (Cricetinae gen. sp. [17]): -96

Compound: O=C(CC[C@H]1C(=O)N(c2ccc(F)cc2)[C@@H]1c1ccc(O)cc1)c1ccc(F)cc1
ED50 (Cricetinae gen. sp. [1]): 0.3 mg/kg/day

Compound: COc1ccc([C@@H]2[C@@H](CCCc3ccc(O)cc3)C(=O)N2c2ccc(OC)cc2)cc1
Reduction (Cricetinae gen. sp. [15]): -16%

Compound: O=C1[C@H](CC[C@H](O)c2ccc(F)cc2)[C@@H](c2ccc(OCc3ccccc3)cc2)N1c1ccc(F)cc1
ED50 (Cricetinae gen. sp. [1]): 0.1 mg/kg/day

Compound: CC[C@H](C)C(=O)O[C@H]1C[C@@H](C)C=C2C=C[C@H](C)[C@H](CC[C@@H]3C[C@@H](O)CC(=O)O3)[C@H]21
ED50 (Cricetinae gen. sp. [18]): No effect

Compound: CC(=O)Oc1ccc([C@@H]2[C@@H](CC[C@@H](OC(C)=O)c3ccc(F)cc3)C(=O)N2c2ccc(F)cc2)cc1
ED50 (Cricetinae gen. sp. [1]): 1.5 mg/kg/day

Compound: Cc1ccc(C)c(OCCCC(C)(C)C(=O)O)c1
ED50 (Cricetinae gen. sp. [19]): inactive

Compound: COc1ccc(N2C(=O)[C@H](CCCc3ccccc3)[C@H]2c2ccc(O)cc2)cc1
ED50 (Cricetinae gen. sp. [1]): 5 mg/kg/day

Compound: CC1CC[C@@]2(OC1)O[C@H]1C[C@H]3[C@@H]4CC[C@H]5C[C@@H](O[C@@H]6O[C@@H](CO)[C@@H](O[C@@H]7O[C@@H](COC(=O)Nc8ccccc8F)[C@@H](OC(=O)Nc8ccccc8F)[C@H](O)[C@@H]7O)[C@H](O)[C@@H]6O)CC[C@]5(C)[C@H]4C(=O)C[C@]3(C)[C@H]1[C@@H]2C (some centres not stated)
ED50 (Cricetinae gen. sp. [1]): 0.025 mg/kg/day

Compound: O=C1[C@H](C/C=C/c2ccc(F)cc2)[C@@H](c2ccc(O)cc2)N1c1ccc(F)cc1
ED50 (Cricetinae gen. sp. [1]): 2.5 mg/kg/day

Compound: COc1ccc([C@@H]2[C@@H](CCC(=O)c3ccccc3)C(=O)N2c2ccc(OC)cc2)cc1
ED50 (Cricetinae gen. sp. [1]): 2 mg/kg/day

Compound: COc1ccc([C@@H]2[C@@H](CCCc3ccccc3)C(=O)N2c2ccc(O)cc2)cc1
Reduction (Cricetinae gen. sp. [15]): -78%

Compound: COc1ccc([C@@H]2[C@@H](CCCc3ccc(F)cc3)C(=O)N2c2ccc(F)cc2)cc1
ED50 (Cricetinae gen. sp. [1]): 0.7 mg/kg/day
